Results as given in ChEMBL document CHEMBL1153459, “Tetrahydropyridine derivatives with inhibitory activity on the production of proinflammatory cytokines: part 1” (Bioorg Med Chem Lett, 2009).

What was measured:
Blood = experiment: Inhibition of LPS-induced TNFalpha production in human whole blood by immunoassay; format: functional, tissue-based
Method in brief: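 Human whole blood from consenting volunteers, 988 µL aliquots, was mixed with compound in DMSO and LPS at a final 10 µg/mL, then incubated 6 h at 37 °C. Samples were chilled and spun, and plasma TNFα was measured by immunoassay. Percent inhibition was taken relative to LPS control after subtracting the unstimulated negative control. IC50 from N = 3–4.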

Mus musculus [1] = experiment: Inhibition of LPS-induced TNFalpha production in mouse at 20 mg/kg, po after 1 hr by ELISA; format: functional
Method in brief: (§1)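 Mice were fasted overnight with water allowed. Compound was given orally as a suspension in 0.5% CMC at 10 mL/kg. After 30 min, LPS in saline was injected iv at 0.45 mg/10 mL/kg. Heparinized vena cava blood was drawn 1 h later and plasma TNFα measured by ELISA. Percent inhibition was taken versus vehicle/LPS control after subtracting normal mice. N = 5.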

Mus musculus [2] = experiment: Inhibition of LPS-induced TNFalpha production in orally dosed mouse after 1 hr by ELISA; format: functional; settings: po, read-out: ID50 (the source's name)
Method in brief: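 Mice fasted overnight (water allowed), then given compound orally as a suspension in 0.5% CMC at 10 mL/kg; controls received vehicle alone. 30 min later LPS in saline was injected i.v. at 0.45 mg/10 mL/kg; normal mice got saline. After 1 h, heparinised vena cava blood was spun and plasma TNFα measured by ELISA. % inhibition was taken against normal and control mice; ID50 derived. N = 5.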

Mus musculus [3] = experiment: Inhibition of LPS-induced TNFalpha production in mouse at 50 mg/kg, po after 1 hr by ELISA; format: functional; method in brief: as §1

Question: NCc1c[nH]c(-c2ccc(F)cc2)c1-c1ccncc1 was tested. Which IC50 (Blood) did it give?
Answer: > 30 µM

Question: How did the IC50 (Blood) turn out when Fc1ccc(-c2[nH]cc(CCCN3CCCCC3)c2-c2ccncc2)cc1 was run?
Answer: 28.4 µM

Question: Which IC50 (Blood) does the source give for OC1(c2c[nH]c(-c3ccc(F)cc3)c2-c2ccncc2)CCNCC1 here?
Answer: > 30 µM

Question: What about the inhibition in vivo at 20 mg/kg (Mus musculus [1]) of the same compound?
Answer: -2.7%

Question: What does the source list for Fc1ccc(-c2[nH]cc(C3=CCNCC3)c2-c2ccncc2)cc1?
Answer: ED50 (Mus musculus [2]): 5.98 mg/kg; IC50 (Blood): 1.86 µM

Question: Which IC50 (Blood) does the source give for Fc1ccc(-c2[nH]cc(CCCN3CCOCC3)c2-c2ccncc2)cc1 here?
Answer: > 30 µM

Question: With Fc1ccc(-c2[nH]cc(CCCN3CCN(Cc4ccccc4)CC3)c2-c2ccncc2)cc1 as the compound, how does the IC50 (Blood) read?
Answer: > 30 µM

Question: Which IC50 (Blood) does the source give for CC(=O)NCCCc1c[nH]c(-c2ccc(F)cc2)c1-c1ccncc1 here?
Answer: > 30 µM

Question: With Fc1ccc(-c2[nH]cc(C3CCNCC3)c2-c2ccncc2)cc1 as the compound, how does the ED50 (Mus musculus [2]) read?
Answer: 17.9 mg/kg

Question: What about the IC50 (Blood) of the same compound?
Answer: 2.98 µM

Question: With CNCCCc1c[nH]c(-c2ccc(F)cc2)c1-c1ccncc1 as the compound, how does the IC50 (Blood) read?
Answer: 14.7 µM

Question: How did the IC50 (Blood) turn out when NCCCc1c[nH]c(-c2ccc(F)cc2)c1-c1ccncc1 was run?
Answer: 4.76 µM

Question: How did the IC50 (Blood) turn out when CN1CCN(CCCc2c[nH]c(-c3ccc(F)cc3)c2-c2ccncc2)CC1 was run?
Answer: > 30 µM

Question: Fc1ccc(-c2[nH]cc(CCCN3CCNCC3)c2-c2ccncc2)cc1 was tested. Which IC50 (Blood) did it give?
Answer: > 30 µM

Question: For Fc1ccc(-c2[nH]cc(CCCN3CCSCC3)c2-c2ccncc2)cc1, which IC50 (Blood) is on record?
Answer: > 30 µM

Question: Which IC50 (Blood) does the source give for NCCCCc1c[nH]c(-c2ccc(F)cc2)c1-c1ccncc1 here?
Answer: 13.8 µM

Question: CN(C)CCCc1c[nH]c(-c2ccc(F)cc2)c1-c1ccncc1 was tested. Which IC50 (Blood) did it give?
Answer: 22.4 µM

Question: Which IC50 (Blood) does the source give for Fc1ccc(-c2[nH]cc(-c3ccncc3)c2-c2ccncc2)cc1 here?
Answer: > 30 µM

Question: What about the inhibition in vivo at 50 mg/kg (Mus musculus [3]) of the same compound?
Answer: 24.5%

Question: For C[S+]([O-])c1ccc(-c2nc(-c3ccc(F)cc3)c(-c3ccncc3)[nH]2)cc1 (configuration not stated) [SB-203580], which ED50 (Mus musculus [2]) is on record?
Answer: 27.9 mg/kg

Question: What about the IC50 (Blood) of the same compound?
Answer: 6.4 µM
